Measured values as given in ChEMBL document CHEMBL4725355, “Design, Synthesis, and Preclinical Evaluation of 3-Methyl-6-(5-thiophenyl)-1,3-dihydro-imidazo[4,5-b]pyridin-2-ones as Selective GluN2B Negative Allosteric Modulators for the Treatment of Mood Disorders” (J Med Chem, 2020).
Converted amounts (≈) assume the structure as drawn.

Experiments:
[1] = (§1) Ratio of Cmax in Sprague-Dawley rat at 500 mg/kg, po administered via gavage after 24 hrs using HPMC formulation by LC-MS/MS analysis to EC70 for ex vivo receptor occupancy at GluN2B in po dosed Sprague-Dawley rat assessed as 3-[3H] 1-(azetidin-1-yl)-2-[6-(4-fluoro-3-methyl-phenyl)pyrrolo[3,2-b]pyridin-1-yl]-ethanone labelling; type: ADME, organism-based
[2] = as §1, with “125” for “500”; type: ADME, organism-based
[3] = AUC (0 to 24 hrs) in Sprague-Dawley rat at 250 mg/kg, po administered via gavage after 24 hrs using HPMC formulation by LC-MS/MS analysis; type: ADME, organism-based; parameters: route oral, dose 250 mg/kg, time <=24; settings: in vivo
Outline: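 Single oral gavage dose to male Sprague Dawley rats, 3 per dose level. Vehicles were a standard suspension in 5% HPMC (125, 250, 500 or 1000 mg/kg) or a nanosuspension (API:polymer 4:1), with stock diluted in vehicle on the day of dosing (100, 250 or 500 mg/kg). Blood was sampled at time points from 0.5 to 24 h.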

[4] = Metabolic stability in rat liver microsomes assessed as extraction ratio at 1 uM after 5 to 60 mins in presence of NADPH by LC-MS/MS analysis; type: ADME, Microsome; settings: time 5-60 min, read-out: ERH
Outline: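 Human and rat liver microsomes, run in duplicate; stability reported as microsomal extraction ratio.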

[5] = Oral bioavailability in mouse at 2.5 mg/kg by LC-MS/MS analysis; type: ADME, organism-based; settings: in vivo
[6] = Cmax in Sprague-Dawley rat at 500 mg/kg/day, po administered as nanosuspension measured for 14 days measured post last dose by LC-MS/MS analysis; type: ADME, organism-based; parameters: route oral, time 14 day, dose 500 mg/kg/day; settings: in vivo
Outline: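 Repeated daily oral dosing of the nanosuspension to rats for 14 days, up to 500 mg/kg/day.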

[7] = Tmax in Sprague-Dawley rat at 125 mg/kg, po administered via gavage after 24 hrs using HPMC formulation by LC-MS/MS analysis; type: ADME, organism-based; settings: in vivo
Outline: (§2)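 Single oral gavage of a 5% HPMC suspension at 125, 250, 500 or 1000 mg/kg to male Sprague Dawley rats, 3 per group. Plasma was sampled at 6 time points from 0.5 to 24 h.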

[8] = Ex vivo receptor occupancy at GluN2B in Sprague-Dawley rat assessed as 3-[3H] 1-(azetidin-1-yl)-2-[6-(4-fluoro-3-methyl-phenyl)pyrrolo[3,2-b]pyridin-1-yl]-ethanone labelling at 3 mg/kg, po measured after 0.5 hrs by autoradiography; type: functional
Outline: (§3)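 Rats dosed orally at 3 mg/kg in 20% HP-β-CD; brains taken at 0.5, 2 and 6 h. Ex vivo autoradiography of brain slices with the ³H pyrrolo[3,2-b]pyridine GluN2B tracer. Labelling expressed relative to matching brain areas of vehicle-treated animals; n=2, ± SEM.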

[9] = Cmax in Sprague-Dawley rat at 2.5 mg/kg, po by LC-MS/MS analysis; type: ADME, organism-based; parameters: route oral, dose 2.5 mg/kg; settings: in vivo
Outline: (§4)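 Rat PK with IV and PO dosing, n=3. The usual doses were 0.5 mg/kg IV and 2.5 mg/kg PO in 20% HP-β-CD. One compound was instead given at 0.1 mg/kg IV and 0.5 mg/kg PO.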

[10] = Cmax in monkey at 0.5 mg/kg, po by LC-MS/MS analysis; type: ADME, organism-based, Macaca mulatta; parameters: route oral, dose 0.5 mg/kg; settings: rhesus monkey, in vivo
[11] = Solubility of compound in simulated gastric fluid at pH 1.2 measured after 3 days; type: physicochemical; settings: time 3 day
Outline: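 Solubility in aqueous buffer at pH 2 and pH 7, and in simulated gastric and intestinal fluids.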

[12] = Drug level in Sprague-Dawley rat brain cerebellum at 0.03 mg/kg, iv after 120 min by LC-MS/MS analysis; type: ADME, organism-based; settings: read-out: Drug uptake
Outline: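 Rats (n=3 per group) received a single IV dose of 0.03 mg/kg in 50% (w/v) PEG/water at pH 7.4 and were sacrificed at 5, 10, 30, 60 and 120 min. Cerebellum, cortex, striatum and hippocampus were weighed, homogenized and analyzed by LC-MS/MS, with levels normalized to tissue weight.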

[13] = Tmax in Sprague-Dawley rat at 250 mg/kg, po administered via gavage after 24 hrs using HPMC formulation by LC-MS/MS analysis; type: ADME, organism-based; settings: in vivo; outline: as §2
[14] = Cmax in mouse at 2.5 mg/kg, po by LC-MS/MS analysis; type: ADME, organism-based; parameters: route oral, dose 2.5 mg/kg; settings: in vivo
[15] = AUC (infinity) in Sprague-Dawley rat at 2.5 mg/kg, po by LC-MS/MS analysis; type: ADME, organism-based; parameters: time infinity, route oral, dose 2.5 mg/kg; settings: in vivo; outline: as §4
Cytochrome P450 3A4 [16] = biological target: T1, Cytochrome P450 3A4 (Homo sapiens, UniProt P08684); experiment: Time-dependent inhibition of CYP3A4 in human liver microsomes at 10 uM using midazolam as substrate by LC-MS/MS analysis; type: ADME
T1 sequence (P08684 whole entry): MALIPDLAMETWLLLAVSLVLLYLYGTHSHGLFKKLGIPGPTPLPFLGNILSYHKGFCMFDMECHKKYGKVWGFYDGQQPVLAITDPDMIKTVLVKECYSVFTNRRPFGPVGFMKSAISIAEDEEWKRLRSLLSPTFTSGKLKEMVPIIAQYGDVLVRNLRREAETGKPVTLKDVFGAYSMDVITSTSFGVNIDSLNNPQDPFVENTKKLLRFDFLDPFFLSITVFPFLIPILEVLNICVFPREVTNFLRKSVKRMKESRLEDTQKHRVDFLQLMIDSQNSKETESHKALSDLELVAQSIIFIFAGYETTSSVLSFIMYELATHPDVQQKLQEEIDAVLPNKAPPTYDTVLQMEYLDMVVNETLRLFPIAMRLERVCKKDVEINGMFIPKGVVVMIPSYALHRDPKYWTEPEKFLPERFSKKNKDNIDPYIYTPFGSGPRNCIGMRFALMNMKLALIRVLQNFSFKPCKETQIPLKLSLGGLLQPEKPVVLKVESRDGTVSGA
Outline: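 CYP3A4 time-dependent inhibition in human liver microsomes. The compound (0.4 to 10 μM) was tested with and without 30 min preincubation. IC50 was taken from percent activity remaining versus vehicle, averaged over two independent experiments. A >2-fold IC50 shift after preincubation was the threshold for time-dependent inhibition.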

[17] = Ex vivo receptor occupancy at GluN2B in Sprague-Dawley rat assessed as 3-[3H] 1-(azetidin-1-yl)-2-[6-(4-fluoro-3-methyl-phenyl)pyrrolo[3,2-b]pyridin-1-yl]-ethanone labelling at 3 mg/kg, po measured after 2 hrs by autoradiography; type: functional; outline: as §3
[18] = Drug level in Sprague-Dawley rat brain cerebellum at 0.03 mg/kg, iv after 30 min by LC-MS/MS analysis; type: ADME, organism-based; settings: read-out: Drug uptake
Outline: (§5)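 Single i.v. dose of 0.03 mg/kg in 50% (w/v) PEG/water, pH 7.4; rats n=3 per group, killed at 5, 10, 30, 60 and 120 min. Cerebellum, cortex, striatum and hippocampus dissected, weighed and homogenized; drug quantified by LC-MS/MS and normalized to tissue weight. P<0.05 taken as significant versus cerebellum.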

[19] = AUC (infinity) in monkey at 0.1 mg/kg, iv by LC-MS/MS analysis; type: ADME, organism-based, Macaca mulatta; parameters: time infinity, route intravenous, dose 0.1 mg/kg; settings: rhesus monkey, in vivo
[20] = Negative allosteric modulation of human GluN1a/GluN2D receptor expressed in CHO cells assessed as inhibition of glutamate and glycine-induced calcium flux preincubated for 5 mins followed by glutamate and glycine addition and measured after 5 mins by calcium 5 dye based FLIPR assay; type: cell-based
Outline: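 Tet-On CHO T-Rex cells expressing hGluN1a with GluN2A, 2B, 2C or 2D, plated at 20,000 cells/well and induced 24 h before the assay in the presence of ketamine. Cells loaded 1 h at room temperature with Calcium 5 dye, pH 7.4 HEPES buffer. Compound added 5 min, then glutamate (~EC80) plus 10 µM glycine for 5 min; FLIPR fluorescence normalized to control wells. Three independent runs in duplicate (two for some).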

Cytochrome P450 3A4 [21] = biological target: T1, Cytochrome P450 3A4; experiment: Inhibition of CYP3A4 in human liver microsomes using midazolam as substrate measured after 15 mins by LC-MS/MS analysis; type: ADME
Outline: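 Human liver microsomes incubated with isoform-specific probe substrates and the test compound at concentrations up to 20 µM. IC50 derived from inhibition of metabolite formation; mean of two independent experiments, with known specific inhibitors as positive controls.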

[22] = Clearance in dog at 0.1 mg/kg, iv by LC-MS/MS analysis; type: ADME, organism-based, Canis lupus familiaris; settings: in vivo
[23] = Drug level in Sprague-Dawley rat brain hippocampus at 0.03 mg/kg, iv after 120 min by LC-MS/MS analysis; type: ADME, organism-based; settings: read-out: Drug uptake; outline: as §5

For `Cn1c(=O)n(CC(=O)N2CCC2)c2cc(-c3ccc(C(F)(F)F)s3)cnc21`, the Ratio [1] was 9, the Ratio [2] was 6 and the AUC(0-t) [3] was 19700 ng·h/mL. The hepatic extraction ratio at 1 µM [4] was < 0.17, the bioavailability [5] was 69% and the Cmax [6] was 21700 ng/mL. The Tmax [7] was 2.7 h, the Occ [8] was 87% and the Cmax [9] was 479 ng/mL. For the same molecule, the Cmax [10] was 167 ng/mL, the solubility at 72 h [11] was 4.4 µM (≈ 1.74 µg/mL) and the concentration at 2 h [12] was 6.9 ng/mL. The Tmax [13] was 2.7 h, the Cmax [14] was 413 ng/mL and the AUC(0-inf) [15] was 1830 ng·h/mL. For the same molecule, the TDI (Cytochrome P450 3A4 [16]) was “Not Active”, the Occ [17] was 76% and the concentration at 0.5 h [18] was 13.8 ng/mL. For the same molecule, the AUC(0-inf) [19] was 190 ng·h/mL, the IC50 [20] was > 10 µM and the IC50 (Cytochrome P450 3A4 [21]) was > 50 µM. The clearance [22] was 17 mL/min/kg and the concentration at 2 h [23] was 10.1 ng/mL.
